# Assay results pooled from the literature.
# Protocols differ between the studies behind these lines.
# Target: Activin receptor type-1 (ACVR1, Homo sapiens, UniProt Q04771)
# Sequence (Q04771 1-509, as in one of the studies): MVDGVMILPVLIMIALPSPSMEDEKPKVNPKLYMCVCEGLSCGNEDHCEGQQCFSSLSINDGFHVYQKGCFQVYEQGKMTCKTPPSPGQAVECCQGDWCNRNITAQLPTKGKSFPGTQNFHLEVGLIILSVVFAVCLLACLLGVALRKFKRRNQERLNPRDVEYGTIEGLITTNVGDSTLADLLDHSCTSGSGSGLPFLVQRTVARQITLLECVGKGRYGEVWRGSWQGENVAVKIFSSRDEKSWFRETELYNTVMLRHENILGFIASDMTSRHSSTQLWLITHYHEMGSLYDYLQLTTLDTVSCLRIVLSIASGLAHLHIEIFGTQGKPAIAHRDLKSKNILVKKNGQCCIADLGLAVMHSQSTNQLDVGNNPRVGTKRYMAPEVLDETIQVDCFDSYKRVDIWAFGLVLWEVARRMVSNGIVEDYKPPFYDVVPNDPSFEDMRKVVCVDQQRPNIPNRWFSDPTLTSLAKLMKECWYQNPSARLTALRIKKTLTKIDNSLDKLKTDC
SMILES,effect on,action,technique,tested at,endpoint,result
CC(C)(C)c1nc2c(s1)c1nc(N)ncc1c1ccc(NS(=O)(=O)c3c(F)cccc3F)c(F)c12,enzyme activity,inhibitor,radiometric,1 µM,remaining activity,79%
CC(C)(O)[C@H]1CC[C@H](Nc2ccc3ncc(-c4cccc(C(F)(F)F)c4)n3n2)CC1,enzyme activity,inhibitor,,1 µM,remaining activity,28.2%
Cc1cc(NC(=O)c2cccc3cc(-c4cccc5[nH]nc(N)c45)ccc23)ccc1F,enzyme activity,inhibitor,,0.1 µM,activity vs control,105%
Cn1c2c(c3ccc(Cl)c(Cl)c31)C(C#N)C1(CCOCC1)NC2=O (stereo not drawn),thermal stability,,DSF,10 µM,ΔTm,0.1 °C
CN1CC(Oc2cnc(C#N)cc2-c2ccn3nc(NC(=O)C4CC4)cc3c2)C1,enzyme activity,inhibitor,,1 µM,inhibition,-8%
Cc1ccc(C(=O)Nc2ccc(CN3CCN(C)CC3)c(C(F)(F)F)c2)cc1C#Cc1cnc2cccnn12,cell-free assay,,,23.5 nM,remaining signal,100%
O=C(NS(=O)(=O)c1ccc(NCC2CCOCC2)c([N+](=O)[O-])c1)c1ccc(N2CCN(Cc3ccc(C(F)(F)F)cc3-c3ccc(Cl)cc3)CC2)cc1Oc1cnc2[nH]ccc2c1,cell-free assay,,competition with immobilised ligand,1 µM,remaining binding,89%
Cn1c2c(c3ccc(Cl)c(Cl)c31)C(C#N)C1(CCCC1)NC2=O (stereo not drawn),thermal stability,,DSF,10 µM,ΔTm,-0.2 °C
Oc1cccc(-c2nc(N3CCOCC3)c3oc4ncccc4c3n2)c1,cell-free assay,,,0.5 µM,remaining signal,105%
N#CC1c2c([nH]c3c(Cl)c(Cl)ccc23)C(=O)NC12CCCCC2 (racemic),thermal stability,,DSF,10 µM,ΔTm,0.1 °C
Cn1cc(Cl)c2c(Oc3c(F)cc(Nc4cc(Cl)nc(N)n4)cc3F)ccnc21,cell-free assay,,competition with immobilised ligand,0.1 µM,remaining binding,85%
Cc1cnc(NC2CCOCC2)nc1-n1cnc(C(=O)NC(CN)c2cc(F)cc(Cl)c2)c1 (stereo not drawn),enzyme activity,inhibitor,radiometric,1 µM,remaining activity,96%
COc1cccc(CNC(=O)c2nc3scc(COCc4ccc(C(=O)O)cc4)c3c(=O)[nH]2)c1,cell-free assay,,competition with immobilised ligand,1 µM,remaining binding,94.3%
O=C1NC(=O)c2cc(Nc3ccc(F)cc3)c(Nc3ccc(F)cc3)cc21,cell-free assay,,,0.5 µM,remaining signal,92.3%
O=C(Nc1cnn(-c2csc(C(=O)NC3COC3)c2)c1)Nc1c(F)cccc1Cl,enzyme activity,inhibitor,,5 µM,remaining activity,95.7%
CC(=O)C1=C(C)N(c2cccc(C(F)(F)F)c2)C(=O)N[C@@H]1c1ccc(C#N)nc1,cell-free assay,,competition with immobilised ligand,1 µM,remaining binding,74.5%
Cn1c2c(c3ccc(Cl)c(Cl)c31)C(C#N)C(C)(C)NC2=O (stereo not drawn),thermal stability,,DSF,10 µM,ΔTm,1.1 °C
O=C(O)[C@H]1[C@H](Cn2nnc3ccccc3c2=O)CC[C@@H]1C(=O)c1ccc(OCCC2CCOCC2)cc1,cell-free assay,,competition with immobilised ligand,1 µM,remaining binding,100%
N#CCCc1ccc2c(c1)-c1[nH]c3ccc([N+](=O)[O-])cc3c1CC(=O)N2,cell-free assay,,,0.5 µM,remaining signal,58.8%
CC1=C(C#N)C(c2ccc3c(c2)c(NC(=O)c2ccccc2C)nn3C)C(C#N)=C(C)N1,cell-free assay,,competition with immobilised ligand,1 µM,remaining binding,99%
Nc1ncnc2occ(-c3ccc(NC(=O)Nc4cc(C(F)(F)F)ccc4F)cc3)c12,cell-free assay,,,20 µM,remaining signal,72%
